Data from ChEMBL document CHEMBL4052636, “Design, synthesis and biological evaluation of some novel sulfonamide derivatives as apoptosis inducers” (Eur J Med Chem, 2017).

Tests used:
Caco-2 [1] = assay: Cytotoxicity against human Caco2 cells assessed as surviving fraction at 25 uM after 24 hrs by MTT assay relative to control; assay type: functional
Outline: (§1)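 Caco-2 cells were kept as monolayers in RPMI-1640 with 10% FBS, 100 U/mL penicillin and streptomycin, at 37 C in humidified 5% CO2. Cells were treated for 24 h at concentrations spanning […], and viability was read by the colorimetric MTT (Mosmann) method. Percent relative viability and IC50 were fitted in Prism.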

Caco-2 [2] = assay: Cytotoxicity against human Caco2 cells assessed as surviving fraction at 50 uM after 24 hrs by MTT assay relative to control; assay type: functional; outline: as §1
Caco-2 [3] = assay: Cytotoxicity against human Caco2 cells assessed as surviving fraction at 10 uM after 24 hrs by MTT assay relative to control; assay type: functional; outline: as §1
Caco-2 [4] = assay: Cytotoxicity against human Caco2 cells assessed as surviving fraction at 100 uM after 24 hrs by MTT assay relative to control; assay type: functional; outline: as §1
Caco-2 [5] = assay: Cytotoxicity against human Caco2 cells assessed as surviving fraction at 1 uM after 24 hrs by MTT assay relative to control; assay type: functional; outline: as §1
Caco-2 [6] = assay: Cytotoxicity against human Caco2 cells assessed as cell viability after 24 hrs by MTT assay; assay type: functional, cell-based; details: Caco-2, 24 h; outline: as §1
Caco-2 [7] = assay: Induction of apoptosis in human Caco2 cells assessed as caspase-3 concentration at 0.15 uM after 24 hrs by colorimetric analysis (reference value: 0.193 nmol/ml); assay type: functional
Caco-2 [8] = assay: Induction of apoptosis in human Caco2 cells assessed as Fas-ligand concentration at 0.6 uM after 24 hrs by FASL-based ELISA (reference value: 20.5 pg/ml); assay type: functional
Caco-2 [9] = assay: Induction of apoptosis in human Caco2 cells assessed as caspase-3 concentration at 0.3 uM after 24 hrs by colorimetric analysis (reference value: 0.193 nmol/ml); assay type: functional
Caco-2 [10] = assay: Induction of apoptosis in human Caco2 cells assessed as Fas-ligand concentration at 0.15 uM after 24 hrs by FASL-based ELISA (reference value: 20.5 pg/ml); assay type: functional
Caco-2 [11] = assay: Induction of apoptosis in human Caco2 cells assessed as caspase-3 concentration at 0.6 uM after 24 hrs by colorimetric analysis (reference value: 0.193 nmol/ml); assay type: functional
Caco-2 [12] = assay: Induction of apoptosis in human Caco2 cells assessed as Fas-ligand concentration at 0.3 uM after 24 hrs by FASL-based ELISA (reference value: 20.5 pg/ml); assay type: functional
Caco-2 [13] = assay: Induction of apoptosis in human Caco2 cells assessed as Fas-ligand concentration at 31.5 uM after 24 hrs by FASL-based ELISA (reference value: 20.5 pg/ml); assay type: functional
Caco-2 [14] = assay: Induction of apoptosis in human Caco2 cells assessed as Fas-ligand concentration at 100 uM after 24 hrs by FASL-based ELISA (reference value: 20.5 pg/ml); assay type: functional
Caco-2 [15] = assay: Induction of apoptosis in human Caco2 cells assessed as caspase-3 concentration at 100 uM after 24 hrs by colorimetric analysis (reference value: 0.193 nmol/ml); assay type: functional
Caco-2 [16] = assay: Induction of apoptosis in human Caco2 cells assessed as Fas-ligand concentration at 63.5 uM after 24 hrs by FASL-based ELISA (reference value: 20.5 pg/ml); assay type: functional
Caco-2 [17] = assay: Induction of apoptosis in human Caco2 cells assessed as caspase-3 concentration at 31 uM after 24 hrs by colorimetric analysis (reference value: 0.193 nmol/ml); assay type: functional
Caco-2 [18] = assay: Induction of apoptosis in human Caco2 cells assessed as caspase-3 concentration at 62.3 uM after 24 hrs by colorimetric analysis (reference value: 0.193 nmol/ml); assay type: functional
Caco-2 [19] = assay: Induction of apoptosis in human Caco2 cells assessed as caspase-3 concentration at 62 uM after 24 hrs by colorimetric analysis (reference value: 0.193 nmol/ml); assay type: functional
Caco-2 [20] = assay: Induction of apoptosis in human Caco2 cells assessed as caspase-3 concentration at 15 uM after 24 hrs by colorimetric analysis (reference value: 0.193 nmol/ml); assay type: functional
Caco-2 [21] = assay: Induction of apoptosis in human Caco2 cells assessed as Fas-ligand concentration at 15 uM after 24 hrs by FASL-based ELISA (reference value: 20.5 pg/ml); assay type: functional
Outline: (§2)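 Caco-2 cells were grown in RPMI-1640 with 10% FBS, penicillin and streptomycin at 37 C under 5% CO2. Cells were exposed to the test agent for 24 h. Fas-ligand in the cells was then measured with a colorimetric human FASL ELISA kit and reported as pg/mL against an untreated control.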

Caco-2 [22] = assay: Induction of apoptosis in human Caco2 cells assessed as Fas-ligand concentration at 62 uM after 24 hrs by FASL-based ELISA (reference value: 20.5 pg/ml); assay type: functional; outline: as §2
Caco-2 [23] = assay: Induction of apoptosis in human Caco2 cells assessed as Fas-ligand concentration at 31 uM after 24 hrs by FASL-based ELISA (reference value: 20.5 pg/ml); assay type: functional; outline: as §2

## COc1ccc(/C=C2\SC(Nc3ccc(S(N)(=O)=O)cc3)=NC2=O)cc1
Caco-2 [1]
  Ratio: 0.466
Caco-2 [2]
  Ratio: 0.416
Caco-2 [3]
  Ratio: 0.179
Caco-2 [4]
  Ratio: 0.485
Caco-2 [5]
  Ratio: 0.281
Caco-2 [6]
  IC50: 1330 nM

## NS(=O)(=O)c1ccc(Nc2nc3nc(=S)[nH]c(-c4ccccc4)c3s2)cc1
Caco-2 [1]
  Ratio: 0.234
Caco-2 [7]
  Activity: 0.35 nmol/mL
Caco-2 [2]
  Ratio: 0.223
Caco-2 [8]
  Activity: 307.5 pg/mL
Caco-2 [9]
  Activity: 0.34 nmol/mL
Caco-2 [10]
  Activity: 115.5 pg/mL
Caco-2 [3]
  Ratio: 0.223
Caco-2 [11]
  Activity: 0.364 nmol/mL
Caco-2 [4]
  Ratio: 0.135
Caco-2 [5]
  Ratio: 0.304
Caco-2 [12]
  Activity: 165.7 pg/mL
Caco-2 [6]
  IC50: 333 nM

## NS(=O)(=O)c1ccc(Nc2nc3nc(=S)[nH]c(-c4ccc(Cl)cc4)c3s2)cc1
Caco-2 [1]
  Ratio: 0.338
Caco-2 [7]
  Activity: 0.404 nmol/mL
Caco-2 [2]
  Ratio: 0.339
Caco-2 [8]
  Activity: 641.8 pg/mL
Caco-2 [9]
  Activity: 0.366 nmol/mL
Caco-2 [10]
  Activity: 312.4 pg/mL
Caco-2 [3]
  Ratio: 0.456
Caco-2 [11]
  Activity: 0.37 nmol/mL
Caco-2 [4]
  Ratio: 0.276
Caco-2 [5]
  Ratio: 0.433
Caco-2 [12]
  Activity: 309.4 pg/mL
Caco-2 [6]
  IC50: 333 nM

## NS(=O)(=O)c1ccc(Nc2nc3noc(-c4ccccc4)c3s2)cc1
Caco-2 [1]
  Ratio: 0.304
Caco-2 [2]
  Ratio: 0.295
Caco-2 [3]
  Ratio: 0.335
Caco-2 [4]
  Ratio: 0.456
Caco-2 [5]
  Ratio: 0.442
Caco-2 [6]
  IC50: 669 nM

## COc1cccc2c1C(=O)c1c(O)c3c(c(O)c1C2=O)C[C@@](O)(C(=O)CO)C[C@@H]3O[C@H]1C[C@H](N)[C@H](O)[C@H](C)O1 [DOXORUBICIN]
Caco-2 [1]
  Ratio: 0.663
Caco-2 [13]
  Activity: 41.65 pg/mL
Caco-2 [14]
  Activity: 95.8 pg/mL
Caco-2 [2]
  Ratio: 0.552
Caco-2 [3]
  Ratio: 0.597
Caco-2 [15]
  Activity: 0.272 nmol/mL
Caco-2 [4]
  Ratio: 0.343
Caco-2 [5]
  Ratio: 0.814
Caco-2 [16]
  Activity: 56.41 pg/mL
Caco-2 [17]
  Activity: 0.251 nmol/mL
Caco-2 [6]
  IC50: 63300 nM
Caco-2 [18]
  Activity: 0.26 nmol/mL

## NS(=O)(=O)c1ccc(NC2=NC(=O)/C(=C/c3ccccc3)S2)cc1
Caco-2 [1]
  Ratio: 0.133
Caco-2 [7]
  Activity: 0.43 nmol/mL
Caco-2 [2]
  Ratio: 0.422
Caco-2 [8]
  Activity: 706.12 pg/mL
Caco-2 [9]
  Activity: 0.38 nmol/mL
Caco-2 [10]
  Activity: 445.2 pg/mL
Caco-2 [3]
  Ratio: 0.182
Caco-2 [11]
  Activity: 0.37 nmol/mL
Caco-2 [4]
  Ratio: 0.068
Caco-2 [5]
  Ratio: 0.348
Caco-2 [12]
  Activity: 775.2 pg/mL
Caco-2 [6]
  IC50: 334 nM

## O=c1[nH]cc(F)c(=O)[nH]1 [FLUOROURACIL]
Caco-2 [1]
  Ratio: 0.325
Caco-2 [19]
  Activity: 0.73 nmol/mL
Caco-2 [20]
  Activity: 0.92 nmol/mL
Caco-2 [2]
  Ratio: 0.525
Caco-2 [3]
  Ratio: 0.31
Caco-2 [4]
  Ratio: 0.254
Caco-2 [21]
  Activity: 287.7 pg/mL
Caco-2 [22]
  Activity: 66.2 pg/mL
Caco-2 [5]
  Ratio: 0.405
Caco-2 [17]
  Activity: 0.8 nmol/mL
Caco-2 [23]
  Activity: 140.1 pg/mL
Caco-2 [6]
  IC50: 31000 nM

## NS(=O)(=O)c1ccc(NC2=NC(=O)/C(=C/c3ccc(Cl)cc3)S2)cc1
Caco-2 [1]
  Ratio: 0.113
Caco-2 [2]
  Ratio: 0.086
Caco-2 [3]
  Ratio: 0.314
Caco-2 [4]
  Ratio: 0.153
Caco-2 [5]
  Ratio: 0.285
Caco-2 [6]
  IC50: 667 nM

## NS(=O)(=O)c1ccc(Nc2nc3noc(-c4ccc(Cl)cc4)c3s2)cc1
Caco-2 [1]
  Ratio: 0.219
Caco-2 [7]
  Activity: 0.366 nmol/mL
Caco-2 [2]
  Ratio: 0.202
Caco-2 [8]
  Activity: 312.2 pg/mL
Caco-2 [9]
  Activity: 0.409 nmol/mL
Caco-2 [10]
  Activity: 111.3 pg/mL
Caco-2 [3]
  Ratio: 0.248
Caco-2 [11]
  Activity: 0.407 nmol/mL
Caco-2 [4]
  Ratio: 0.197
Caco-2 [5]
  Ratio: 0.319
Caco-2 [12]
  Activity: 147.5 pg/mL
Caco-2 [6]
  IC50: 333 nM

## COc1ccc(-c2onc3nc(Nc4ccc(S(N)(=O)=O)cc4)sc23)cc1
Caco-2 [1]
  Ratio: 0.317
Caco-2 [2]
  Ratio: 0.229
Caco-2 [3]
  Ratio: 0.401
Caco-2 [4]
  Ratio: 0.228
Caco-2 [5]
  Ratio: 0.412
Caco-2 [6]
  IC50: 559 nM

## NS(=O)(=O)c1ccc(Nc2nc3nc(=O)[nH]c(-c4ccccc4)c3s2)cc1
Caco-2 [1]
  Ratio: 0.285
Caco-2 [2]
  Ratio: 0.229
Caco-2 [3]
  Ratio: 0.237
Caco-2 [4]
  Ratio: 0.227
Caco-2 [5]
  Ratio: 0.371
Caco-2 [6]
  IC50: 334 nM

## NS(=O)(=O)c1ccc(Nc2nc3nc(=O)[nH]c(-c4ccc(Cl)cc4)c3s2)cc1
Caco-2 [1]
  Ratio: 0.112
Caco-2 [2]
  Ratio: 0.156
Caco-2 [3]
  Ratio: 0.603
Caco-2 [4]
  Ratio: 0.073
Caco-2 [5]
  Ratio: 0.519
Caco-2 [6]
  IC50: 12700 nM

## COc1ccc(-c2[nH]c(=O)nc3nc(Nc4ccc(S(N)(=O)=O)cc4)sc23)cc1
Caco-2 [1]
  Ratio: 0.473
Caco-2 [2]
  Ratio: 0.257
Caco-2 [3]
  Ratio: 0.362
Caco-2 [4]
  Ratio: 0.167
Caco-2 [5]
  Ratio: 0.477
Caco-2 [6]
  IC50: 667 nM

## COc1ccc(-c2[nH]c(=S)nc3nc(Nc4ccc(S(N)(=O)=O)cc4)sc23)cc1
Caco-2 [1]
  Ratio: 0.299
Caco-2 [2]
  Ratio: 0.186
Caco-2 [3]
  Ratio: 0.344
Caco-2 [4]
  Ratio: 0.169
Caco-2 [5]
  Ratio: 0.444
Caco-2 [6]
  IC50: 667 nM
